How the values were obtained:
[1] = test system: HK853; experiment: Fluorescence polarization; format: binding, Thermotoga maritima
[2] = test system: protein kinase D; details: cited from earlier work
[3] = test system: P. aeruginosa; experiment: Biofilm formation, crystal violet staining assay; format: cell-based, Pseudomonas aeruginosa; details: compared to a DMSO control, one replicate
[4] = test system: Methicillin-sensitive Staphylococcus aureus; experiment: Cell viability by optical density and resazurin indicator dye; format: cell-based; details: compared to a DMSO control, one replicate
[5] = molecular target: VicK (Streptococcus pneumoniae, UniProt Q8DPL8); experiment: ATP[γ-33P] enzymatic activity inhibition assay; format: biochemical; details: at non-aggregating concentrations
VicK, sequence (Q8DPL8 whole entry): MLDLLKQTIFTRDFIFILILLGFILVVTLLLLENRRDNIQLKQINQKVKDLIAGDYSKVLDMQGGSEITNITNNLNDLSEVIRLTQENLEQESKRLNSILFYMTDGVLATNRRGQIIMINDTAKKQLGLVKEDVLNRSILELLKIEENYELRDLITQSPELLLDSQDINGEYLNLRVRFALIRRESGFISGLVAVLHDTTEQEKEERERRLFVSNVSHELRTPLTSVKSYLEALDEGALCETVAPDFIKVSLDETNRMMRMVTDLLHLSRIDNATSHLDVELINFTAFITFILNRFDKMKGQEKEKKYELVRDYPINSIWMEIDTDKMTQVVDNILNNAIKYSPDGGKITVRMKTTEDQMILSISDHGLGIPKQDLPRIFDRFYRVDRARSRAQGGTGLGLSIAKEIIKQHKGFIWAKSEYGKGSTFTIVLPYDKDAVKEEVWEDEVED
Summary of the method: (§1)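 Secondary assay run in a coupled competition-aggregation format on two histidine kinases: HK853 from Thermotoga maritima and VicK from Streptococcus pneumoniae. Enzymatic activity is followed using ATP[γ-33P], and the degree of inhibition by the test compound is measured.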

[6] = test system: S. aureus; experiment: Biofilm formation, crystal violet staining assay; format: cell-based, Staphylococcus aureus; details: compared to a DMSO control, one replicate
[7] = test system: Pseudomonas aeruginosa; experiment: Cell viability by optical density and resazurin indicator dye; format: cell-based; details: compared to a DMSO control, one replicate
[8] = test system: HK853; experiment: ATP[γ-33P] enzymatic activity inhibition assay; format: biochemical, Thermotoga maritima; details: at non-aggregating concentrations
Summary of the method: as §1

[9] = molecular target: p38 MAP kinase; details: read-out: inhibition of p38 MAP kinase; quantity type not given; cited from earlier work

Row | Structure (SMILES) | activity in the HTS (FP screen) for HK inhibition ([1]; related library compounds that were not leads) | inhibition of protein kinase D [2] | effect on biofilm production [3] | effect on cell viability [4] | inhibition of VicK activity [5] | effect on biofilm production [6] | displacement of ADP-BODIPY from the HK ATP-binding domain [1] | effect on cell viability [7] | inhibition of HK activity [8] | IC50 [9] [nM]
1 | Fc1ccc(-c2c(-c3ccncc3)[nH]c3cccnc23)cc1 [RO1153853–000] | inactive |  |  |  |  |  |  |  |  | 
2 | Fc1ccc(-c2c(-c3ccncc3)[nH]c3nccnc23)cc1 [compound 32] |  | potent inhibitor | little effect | did not cause a significant decrease in cell viability | inhibit | little effect | displace ADP-BODIPY | did not cause a significant decrease in cell viability | inhibit | 53
